Converted amounts (≈) assume the structure as drawn. “And” between values parts separate entries of the source, which are not always exact repeats. Identical values can stand only once.
Tests used:
Mus musculus [1] = assay: % Efficacy in eosinophils at 30 mg/kg of oral dosing in an inhaled allergen-induced cell influx in mice.; type: functional, Eosinophil
Summary of the method: (§1)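 Mouse inhaled-allergen model. Compounds or vehicle (0.2% methylcellulose) given orally 18 h and 1 h before the first of two allergen inhalations. Lungs lavaged 24-27 h after the first inhalation. Read-outs were lavage cell count (no./µL), neutrophil and eosinophil percentages, and soluble ICAM-1 in serum and BAL 24 h after antigen. Values are mean ± SE.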

Mus musculus [2] = assay: Efficacy in lavage cells at 30 mg/kg of oral dosing in an inhaled allergen-induced cell influx in mice.; type: functional; summary of the method: as §1
Mus musculus [3] = assay: % Efficacy in neutrophils at 30 mg/kg of oral dosing in an inhaled allergen-induced cell influx in mice.; type: functional; summary of the method: as §1
Mus musculus [4] = assay: Efficacy in serum sICAM-1 at 30 mg/kg of oral dosing in an inhaled allergen-induced cell influx in mice.; type: functional; summary of the method: as §1
Mus musculus [5] = assay: Efficacy in lBAL sICAM-1 at 30 mg/kg of oral dosing in an inhaled allergen-induced cell influx in mice.; type: functional; summary of the method: as §1
Mus musculus [6] = assay: Efficacy in serum sICAM-1 at 0.3 mg/kg of oral dosing in an inhaled allergen-induced cell influx in 7 mice.; type: functional; summary of the method: as §1
[7] = target: T1, E-selectin (Homo sapiens) (UniProt P16581); assay: In vitro inhibitory potency compared to PMA induced Selectin E expression in human endothelial cells (ELISA assay) at 1 uM; type: cell-based; details: Endothelial cell
T1 sequence (whole entry): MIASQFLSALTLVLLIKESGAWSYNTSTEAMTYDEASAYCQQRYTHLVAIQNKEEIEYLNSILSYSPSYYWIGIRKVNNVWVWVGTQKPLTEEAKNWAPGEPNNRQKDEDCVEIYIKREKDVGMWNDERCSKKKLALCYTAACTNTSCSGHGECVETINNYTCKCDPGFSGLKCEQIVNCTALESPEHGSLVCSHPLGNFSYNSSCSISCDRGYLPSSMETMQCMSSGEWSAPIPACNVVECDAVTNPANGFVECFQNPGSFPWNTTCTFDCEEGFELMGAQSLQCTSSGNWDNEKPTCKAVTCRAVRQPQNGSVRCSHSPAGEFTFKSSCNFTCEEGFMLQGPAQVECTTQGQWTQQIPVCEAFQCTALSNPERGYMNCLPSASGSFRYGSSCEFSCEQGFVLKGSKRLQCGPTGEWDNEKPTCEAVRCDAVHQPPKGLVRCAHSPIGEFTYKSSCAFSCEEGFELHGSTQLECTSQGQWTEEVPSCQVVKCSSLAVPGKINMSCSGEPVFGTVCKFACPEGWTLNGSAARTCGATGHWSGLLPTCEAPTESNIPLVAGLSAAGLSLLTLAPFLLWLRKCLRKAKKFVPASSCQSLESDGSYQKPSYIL
Summary of the method: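 HUVEC whole-cell ELISA with PMA substituted for TNFα as inducer. Compound preincubated 24 h at 37 °C, then 6 h induction at 37 °C. E-selectin detected with mouse monoclonal antibody and HRP anti-mouse IgG, OPD development, A490. Value given as percent inhibition at a single concentration of 1 µM.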

[8] = target: T2, Intercellular adhesion molecule 1 (Homo sapiens, UniProt P05362); assay: In vitro inhibitory potency compared to TNF-alpha induced Intercellular adhesion molecule-1 in human endothelial cells (ELISA assay); type: cell-based, Endothelial cell
T2 sequence (P05362 whole entry): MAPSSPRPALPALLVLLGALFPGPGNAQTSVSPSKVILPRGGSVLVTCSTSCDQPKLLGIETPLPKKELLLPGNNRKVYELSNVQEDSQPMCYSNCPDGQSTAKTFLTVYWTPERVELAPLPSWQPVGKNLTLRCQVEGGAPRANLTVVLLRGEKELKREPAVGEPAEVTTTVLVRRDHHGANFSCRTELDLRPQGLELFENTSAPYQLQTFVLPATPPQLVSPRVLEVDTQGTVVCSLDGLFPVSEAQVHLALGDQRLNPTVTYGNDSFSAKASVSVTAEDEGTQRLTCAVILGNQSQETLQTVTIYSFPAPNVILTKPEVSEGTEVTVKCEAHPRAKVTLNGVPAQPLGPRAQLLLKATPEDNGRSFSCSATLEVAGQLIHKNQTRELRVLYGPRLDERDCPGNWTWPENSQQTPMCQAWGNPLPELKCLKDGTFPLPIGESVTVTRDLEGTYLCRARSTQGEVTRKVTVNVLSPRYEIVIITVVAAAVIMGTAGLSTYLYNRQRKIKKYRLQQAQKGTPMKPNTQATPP
Summary of the method: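 Primary HUVECs seeded at 5 × 10^4 cells/mL in EBM/2% FBS with supplements. After 24 h of compound at 37 °C, TNFα was added to 5 ng/mL final for 6 h at 37 °C. Cell-surface ICAM-1 was detected with a mouse monoclonal antibody, then HRP anti-mouse IgG and OPD, with absorbance at 490 nm. Triplicate determinations.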

Mus musculus [9] = assay: % Efficacy in neutrophils at 30 mg/kg of oral dosing in an inhaled allergen-induced cell influx in 6 mice.; type: functional; summary of the method: as §1
[10] = Solubility in pH 7.4 buffer.; type: physicochemical
Mus musculus [11] = assay: Efficacy in lBAL sICAM-1 at 0.3 mg/kg of oral dosing in an inhaled allergen-induced cell influx in 7 mice.; type: functional; summary of the method: as §1
E-selectin [12] = target: T3, E-selectin (Homo sapiens, UniProt P16581); assay: Inhibition of selectin E in human endothelial cells; type: cell-based, Endothelial cell
T3 sequence (P16581 whole entry): T1 sequence (whole entry)
Summary of the method: (§2)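 Whole-cell ELISA on primary HUVECs plated at 5 × 10^4 cells/mL in EBM/2% FBS with growth supplements. Compound preincubated 24 h at 37 °C, then inducer added (TNFα at 5 ng/mL final, or IL-1β or PMA in its place) for 6 h at 37 °C. Mouse monoclonal anti-E-selectin, anti-ICAM-1 or anti-VCAM-1 was applied overnight at 4 °C, then HRP anti-mouse IgG. Detection with OPD, A490. Triplicate assays.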

Mus musculus [13] = assay: Efficacy in serum sICAM-1 at 30 mg/kg of oral dosing in an inhaled allergen-induced cell influx in 6 mice.; type: functional; summary of the method: as §1
E-selectin [14] = target: T3, E-selectin; assay: In vitro inhibitory potency compared to TNF-alpha induced Selectin E expression in human endothelial cells (ELISA assay); type: cell-based, Endothelial cell; summary of the method: as §2
[15] = target: T2, Intercellular adhesion molecule 1; assay: In vitro inhibitory potency compared to PMA induced Intercellular adhesion molecule-1 in human endothelial cells (ELISA assay); type: cell-based, Endothelial cell; summary of the method: as §2
Mus musculus [16] = assay: Efficacy in lBAL sICAM-1 at 30 mg/kg of oral dosing in an inhaled allergen-induced cell influx in 6 mice.; type: functional; summary of the method: as §1
Mus musculus [17] = assay: % Efficacy in neutrophils at 3 mg/kg of oral dosing in an inhaled allergen-induced cell influx in 7 mice.; type: functional; summary of the method: as §1
[18] = target: T2, Intercellular adhesion molecule 1; assay: In vitro inhibitory potency compared to IL1-beta induced Intercellular adhesion molecule-1 in human endothelial cells (ELISA assay); type: cell-based, Endothelial cell
Summary of the method: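 Primary HUVECs seeded at 5 × 10^4 cells/mL in EBM/2% FBS with EGF, bovine brain extract and gentamicin. Compound added next day for 24 h at 37 °C, then inducer (IL-1β or PMA, level not stated) for 6 h at 37 °C. Whole-cell ELISA used mouse monoclonal anti-ICAM-1 or anti-VCAM-1, HRP donkey anti-mouse IgG and OPD, read at 490 nm. Run in triplicate.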

Mus musculus [19] = assay: % Efficacy in eosinophils at 0.3 mg/kg of oral dosing in an inhaled allergen-induced cell influx in 7 mice.; type: functional, Eosinophil; summary of the method: as §1
[20] = target: T2, Intercellular adhesion molecule 1; assay: Inhibition of intercellular adhesion molecule-1 (ICAM1) in human endothelial cells; type: cell-based, Endothelial cell; summary of the method: as §2
Mus musculus [21] = assay: % Efficacy in eosinophils at 30 mg/kg of oral dosing in an inhaled allergen-induced cell influx in 6 mice.; type: functional, Eosinophil; summary of the method: as §1
Mus musculus [22] = assay: Efficacy in serum sICAM-1 at 3 mg/kg of oral dosing in an inhaled allergen-induced cell influx in 7 mice.; type: functional; summary of the method: as §1
Mus musculus [23] = assay: % Efficacy in eosinophils at 3 mg/kg of oral dosing in an inhaled allergen-induced cell influx in 7 mice.; type: functional, Eosinophil; summary of the method: as §1
Mus musculus [24] = assay: % Efficacy in neutrophils at 0.3 mg/kg of oral dosing in an inhaled allergen-induced cell influx in 7 mice.; type: functional; summary of the method: as §1
E-selectin [25] = target: T3, E-selectin; assay: In vitro inhibitory potency compared to IL1-beta induced Selectin E in human endothelial cells (ELISA assay); type: cell-based, Endothelial cell; summary of the method: as §2
Mus musculus [26] = assay: Efficacy in lavage cells at 3 mg/kg of oral dosing in an inhaled allergen-induced cell influx in 7 mice.; type: functional; summary of the method: as §1
Mus musculus [27] = assay: Efficacy in lBAL sICAM-1 at 3 mg/kg of oral dosing in an inhaled allergen-induced cell influx in 7 mice.; type: functional; summary of the method: as §1
[28] = Toxicity in HUVEC cell lysates.; type: cell-based, Lysate; details: human
Mus musculus [29] = assay: Efficacy in lavage cells at 0.3 mg/kg of oral dosing in an inhaled allergen-induced cell influx in 7 mice.; type: functional; summary of the method: as §1

CNC(=O)c1cc2c(Oc3ccc(C(F)(F)F)cc3)cncc2s1
Efficacy (Mus musculus [1]): 10%
Efficacy (Mus musculus [2]): 107 number ul-1
Efficacy (Mus musculus [3]): 48%
Efficacy (Mus musculus [4]): 19.6 µg/mL
Efficacy (Mus musculus [5]): 1.89 µg/mL

NC(=O)c1cc2c(Oc3ccc(Br)cc3)cncc2s1
Efficacy (Mus musculus [6]): 20.7 µg/mL
inhibition [7]: 48%
IC50 [8]: 3 nM
Efficacy (Mus musculus [9]): 38% and 57%
solubility [10]: 0.46 µg/mL (≈ 1.32 µM)
Efficacy (Mus musculus [11]): 2.67 µg/mL
IC50 (E-selectin [12]): 4 nM
Efficacy (Mus musculus [13]): 18.8 µg/mL and 18.5 µg/mL
IC50 (E-selectin [14]): 4 nM
IC50 [15]: 6 nM
Efficacy (Mus musculus [16]): 1.74 µg/mL and 1.99 µg/mL
Efficacy (Mus musculus [17]): 60%
IC50 [18]: 3 nM
Efficacy (Mus musculus [19]): 19%
IC50 [20]: 5 nM
Efficacy (Mus musculus [21]): 8% and 9%
Efficacy (Mus musculus [22]): 21.3 µg/mL
Efficacy (Mus musculus [23]): 14%
Efficacy (Mus musculus [24]): 44%
IC50 (E-selectin [25]): 6 nM
Efficacy (Mus musculus [26]): 319 number ul-1
Efficacy (Mus musculus [27]): 2.68 µg/mL
IC50 [28]: > 100000 nM
Efficacy (Mus musculus [29]): 282 number ul-1

Reference: ChEMBL document CHEMBL1134459 (J Med Chem, 2001)
